Source: article PMC13022283 (Scientific Reports, 2026)

Columns and labels:
Type in all cases: biochemical
[1] = target: T1, h-NTPDase2 (Homo sapiens, UniProt Q9Y5L3); experiment: h-NTPDase activity assay; conditions: for inhibition at 100 µM: read-out: % Inhibition h-NTPDase2
T1 sequence (Q9Y5L3 1-495): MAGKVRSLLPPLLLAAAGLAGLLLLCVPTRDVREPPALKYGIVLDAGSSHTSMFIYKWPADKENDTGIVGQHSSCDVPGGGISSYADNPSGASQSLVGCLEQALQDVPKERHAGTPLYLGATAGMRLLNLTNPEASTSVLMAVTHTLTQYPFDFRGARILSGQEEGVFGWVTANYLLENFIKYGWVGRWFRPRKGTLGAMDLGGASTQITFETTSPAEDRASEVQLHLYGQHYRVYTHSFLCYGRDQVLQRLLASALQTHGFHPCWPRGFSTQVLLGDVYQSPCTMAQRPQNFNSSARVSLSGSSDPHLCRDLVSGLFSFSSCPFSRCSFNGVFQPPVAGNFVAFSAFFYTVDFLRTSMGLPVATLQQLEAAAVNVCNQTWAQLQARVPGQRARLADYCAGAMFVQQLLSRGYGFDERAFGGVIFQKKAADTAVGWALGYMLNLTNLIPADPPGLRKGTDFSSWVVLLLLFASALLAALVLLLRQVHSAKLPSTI

[2] = target: T2, h-NTPDase3 (Homo sapiens, UniProt O75355); experiment: h-NTPDase activity assay; conditions: for inhibition at 100 µM: read-out: % Inhibition h-NTPDase3
T2 sequence (O75355 1-529): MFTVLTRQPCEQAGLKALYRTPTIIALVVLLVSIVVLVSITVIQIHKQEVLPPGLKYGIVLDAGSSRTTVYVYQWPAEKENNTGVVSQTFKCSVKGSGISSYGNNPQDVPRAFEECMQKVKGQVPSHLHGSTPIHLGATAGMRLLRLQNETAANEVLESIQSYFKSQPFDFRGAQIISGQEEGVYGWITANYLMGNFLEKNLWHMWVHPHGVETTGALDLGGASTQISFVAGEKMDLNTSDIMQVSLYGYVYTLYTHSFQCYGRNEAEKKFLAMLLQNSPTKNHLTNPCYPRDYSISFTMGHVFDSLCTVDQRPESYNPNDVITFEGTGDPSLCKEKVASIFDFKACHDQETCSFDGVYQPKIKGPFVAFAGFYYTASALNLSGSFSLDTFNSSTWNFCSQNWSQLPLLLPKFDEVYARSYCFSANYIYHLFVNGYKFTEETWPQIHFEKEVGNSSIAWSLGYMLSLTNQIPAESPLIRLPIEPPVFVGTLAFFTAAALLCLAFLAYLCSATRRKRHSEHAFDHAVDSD
In short: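 Human NTPDase1, -2, -3 or -8 came from COS-7 cells transfected with plasmids via Lipofectamine, harvested at 44–48 h, sonicated and cleared of nuclei, with protein measured by Bradford. Enzyme per well was 12, 37, 43 or 63 ng respectively. Compound (0.1 mM final) was pre-incubated 10 min at 37 °C in 50 mM Tris–HCl, 5 mM CaCl2, pH 7.4. The reaction was started with ATP (100 µM), run 15 min, and stopped with malachite green; Pi was read at 630 nm.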

[3] = target: T3, h-NTPDase8 (Homo sapiens, UniProt Q5MY95); experiment: h-NTPDase activity assay; conditions: for inhibition at 100 µM: read-out: % Inhibition h-NTPDase8, at 100 µM
T3 sequence (Q5MY95 1-495): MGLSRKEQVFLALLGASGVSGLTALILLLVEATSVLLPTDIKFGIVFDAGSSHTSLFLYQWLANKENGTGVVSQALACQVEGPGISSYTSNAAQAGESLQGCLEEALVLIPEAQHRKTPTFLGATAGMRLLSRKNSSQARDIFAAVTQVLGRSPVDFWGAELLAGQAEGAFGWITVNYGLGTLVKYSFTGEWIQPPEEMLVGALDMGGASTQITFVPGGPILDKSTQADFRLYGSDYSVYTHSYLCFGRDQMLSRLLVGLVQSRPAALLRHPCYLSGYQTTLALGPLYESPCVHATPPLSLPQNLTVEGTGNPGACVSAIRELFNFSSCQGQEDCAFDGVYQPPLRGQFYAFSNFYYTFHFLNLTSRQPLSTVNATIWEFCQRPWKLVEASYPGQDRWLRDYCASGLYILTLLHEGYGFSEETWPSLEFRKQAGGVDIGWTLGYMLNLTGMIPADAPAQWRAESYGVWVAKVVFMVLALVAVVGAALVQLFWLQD

[4] = target: T4, h-e5’NT (Homo sapiens, UniProt P21589); experiment: h-e5’NT activity assay; conditions: for inhibition at 100 µM: read-out: % Inhibition h-e5’NT
T4 sequence (P21589 27-574): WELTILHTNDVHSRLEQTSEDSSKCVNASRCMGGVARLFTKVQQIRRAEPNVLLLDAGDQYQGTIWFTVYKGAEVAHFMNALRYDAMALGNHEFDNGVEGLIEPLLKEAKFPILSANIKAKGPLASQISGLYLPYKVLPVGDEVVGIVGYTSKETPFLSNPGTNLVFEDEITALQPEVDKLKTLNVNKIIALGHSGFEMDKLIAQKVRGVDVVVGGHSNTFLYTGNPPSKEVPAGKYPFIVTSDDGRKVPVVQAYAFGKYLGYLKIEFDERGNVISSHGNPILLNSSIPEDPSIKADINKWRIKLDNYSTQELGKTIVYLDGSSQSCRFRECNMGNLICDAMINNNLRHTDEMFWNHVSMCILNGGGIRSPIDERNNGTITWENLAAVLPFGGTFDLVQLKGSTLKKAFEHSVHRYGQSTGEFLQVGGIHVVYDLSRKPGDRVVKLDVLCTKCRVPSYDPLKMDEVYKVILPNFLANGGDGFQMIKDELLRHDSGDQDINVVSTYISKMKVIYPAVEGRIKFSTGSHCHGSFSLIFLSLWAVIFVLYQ
In short: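 Human ecto-5′-nucleotidase from transfected COS-7 cells was pre-incubated 10 min at 37 °C with compound (0.1 mM final) in 50 mM Tris–HCl with MgCl₂ and CaCl₂, pH 7.4. The reaction was started with AMP (2 mM solution as added) and run 20 min at 37 °C. Released phosphate was detected with malachite green at 630 nm, in triplicate.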

Compound | inhibition at 100 µM [1] | IC50 [2] | inhibition at 100 µM [2] | inhibition at 100 µM [3] | IC50 [4] | inhibition at 100 µM [4] | IC50 [3] | IC50 [1]
O=C(Nc1ccc(F)cc1F)c1ccc2ncccc2c1 [Compound 4e, N-(2,4 difluorophenyl)quinoline-6-carboxamide] | 36.4% |  | 40.2% | 39.5% | 540 ± 90 nM | 66.9% |  | 
Cc1ccc(CNC(=O)c2ccc3ncccc3c2)cc1 [Compound 4c, N-(4-methylbenzyl)quinoline-6-carboxamide] | 68.4% | 670 ± 270 nM | 78.4% | 70.9% | 190 ± 10 nM | 50.7% | 990 ± 130 nM | 6390 ± 1070 nM
Cc1ccc(F)cc1NC(=O)c1ccc2ncccc2c1 [Compound 4l, N-(5-fluoro 2-methylphenyl)quinoline-6-carboxamide] | 41.2% |  | 36.1% | 26.1% | 470 ± 260 nM | 61% |  | 
O=C(Nc1c(F)cccc1F)c1ccc2ncccc2c1 [Compound 4d, N-(2,6 difluorophenyl)quinoline-6-carboxamide] | 80.1% | 820 ± 70 nM | 58.4% | 33% |  | 35.6% |  | 920 ± 170 nM
O=C(NCc1ccc(F)cc1)c1ccc2ncccc2c1 [Compound 4b, N-(4-fluorobenzyl)quinoline-6-carboxamide] | 26.2% | 350 ± 170 nM | 67.8% | 83% |  | 37% | 440 ± 80 nM | 

Other lines, results leading:

inhibition at 100 µM [1] | IC50 [2] | inhibition at 100 µM [2] | inhibition at 100 µM [3] | IC50 [4] | inhibition at 100 µM [4] | IC50 [3] | IC50 [1] | Compound
33.9% | 320 ± 50 nM | 81.7% | 20.4% | 340 ± 70 nM | 82% |  |  | O=C(Nc1ccccn1)c1ccc2ncccc2c1 [Compound 4g, N-(pyridin-2-yl)quinoline-6-carboxamide]
28.3% | 880 ± 290 nM | 85% | 65.6% | 390 ± 100 nM | 87% | 3290 ± 360 nM |  | O=C(Nc1ccccc1I)c1ccc2ncccc2c1 [Compound 4h, N-(2-iodophenyl)quinoline-6-carboxamide]
18.6% |  | 38.5% | 27% |  | 28.4% |  |  | O=C(Nc1ccc(I)cc1)c1ccc2ncccc2c1 [Compound 4k, N-(4-Iodophenyl)quinoline-6-carboxamide]
